CYP2C9 inh – human CYP2C9 inhibition; P11712; inhibition, % at 5 µM; actives 20% (n = 96,000); CYP2C9 Supersomes, luciferin-H conversion, luminescence;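 active = blocking of liver enzyme CYP2C9 beyond about 50% at 5 µM, limit read from the data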
CYP2C19 inhib – inhibitors of human CYP2C19. CYP2C19 Supersomes, luciferin-H EGE luminescence, 30 min. inhibition, % at 5 µM. AID 778. P33261. actives 21% (n = 96,000);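 active = CYP2C19 inhibition above a set limit at 5 µM in the primary screen, cut at about 50% in these data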
HIV Rev-RRE inh – HIV Rev-RRE protein-RNA interaction inhibition; Rev peptide-RRE RNA binding, FRET; inhibition, % at 8 µM; actives 0.79% (n = 97,000); AID 704;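 active = inhibition above the screen-wide mean plus 3 SD, cut at about 35% in these data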
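Test system: labelled RRE RNA duplex and labelled Rev peptide. Times: 5 min compound–RNA preincubation, then 15 min with peptide, 25 °C. Doses: single-dose 8 µM. Measured by: FRET, excitation 480 nm, emission 540 nm donor and 671 nm acceptor. Measure: % inhibition of FRET ratio versus controls.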
Cav32 inh – inhibitors of human Cav3.2 T-type calcium channel | O95180 | Cav3.2-expressing cells, Fluo-4 calcium fluorescence FDSS; active compounds read low | B-score at 10 µM | actives 4% (n = 100,000);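 active = single-dose well whose peak fluorescence ratio is a statistical outlier from its plate by either plate-standardised score or position-corrected B-score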
CYP2C19 activ – cytochrome P450 2C19 (human) activation. P33261. recombinant CYP2C19, luciferin-H EGE luminescence; active compounds read high; 0 = fully inhibited enzyme, 1 = untreated enzyme. activation factor at 5 µM. 96,000 tested, under 10 active. AID 1025;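 active = activation factor of at least 2 at 5 µM in the primary screen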
CYP2C9 activ – increases human cytochrome P450 2C9 activity | P11712 | recombinant CYP2C9, luciferin-H conversion, luminescence; active compounds read high; factor 1 = untreated enzyme, 0 = blocked | activation factor at 5 µM | actives 1.4% (n = 96,000) | AID 1024;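 active = activation factor of 2 or more for CYP2C9 at a 5 µM dose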
Numbers stand for hits; 0 = inactive; - = no result shown. The list is not random: actives were taken first. Their share in the collection is about 27%.

SMILES	CYP2C9 inh	CYP2C19 inhib	HIV Rev-RRE inh	Cav32 inh	CYP2C19 activ	CYP2C9 activ
Cc1cccc(N2C(=O)C3C4CC(C(Br)C4Br)C3C2=O)n1 (configuration not stated)	0	0	0	0	0	0
CS(=O)(=O)N(CCc1ccccc1)CC(=O)N1CCc2ccccc2C1	54	68	0	0	0	0
CN=C1SC(CC(=O)Nc2cc(Cl)ccc2Cl)C(=O)N1C (configuration not stated)	0	59.8	0	0	0	0
Cc1ccc(-c2[nH]c3cc(C(N)=O)ccc3c(=O)c2O)cc1	-	-	-	0	-	-
CCOC(=O)C1=C(Cn2ccc(C(F)(F)F)n2)NC(=O)NC1c1ccc2c(c1)OCO2 (configuration not stated)	65	72	0	0	0	0
CCOc1nc(N2CCCCC2)nc(-n2cc(-c3ccccc3)nn2)n1	0	0	0	0	0	0
COc1cccc(CC(=O)NCC2COc3ccccc3O2)c1OC (configuration not stated)	0	64	0	0	0	0
CCOC(=O)c1cccc(N2C(=O)c3ccccc3S2(=O)=O)c1	68	56	0	-	0	0
COC(=O)C1=C(C(=O)OC)[C@@H]2N(C)c3ccc(OC)cc3[C@@]23C[C@@H](C(=O)OC)N(C(=O)COCc2ccccc2)C3=N1	-	-	-	0	-	-
COCCSc1ccccc1C(=O)N1CCN(Cc2ccc3c(c2)OCO3)CC1	0	0	0	0	0	0
CCOC(=O)N1CCC(N2Cc3cccc(C(=O)NCc4ccccc4OC)c3C2=O)CC1	-	-	-	0	-	-
CCOC(=O)Cc1csc2nc3sc(C)c(C)c3c(=O)n12	0	56	0	0	0	0
Cc1nc2sc(C(c3cccc(F)c3)N3CCCC(C)C3)c(O)n2n1 (configuration not stated)	0	0	0	0	0	0
Cc1cccc(-n2ncc3c(NCc4cccs4)ncnc32)c1	50.7	0	0	0	0	0
CC(CCc1ccccc1)NC(=O)/C=C/c1ccccc1 (configuration not stated)	0	52	0	0	0	0
COC(=O)c1c(NC(=O)CN2C(=O)c3ccccc3C2=O)sc(Cc2ccc3c(c2)OCO3)c1C	-	-	-	0	-	-
CCOC(=O)N1CCN(C(=O)CN(c2ccc3c(c2)OCO3)S(C)(=O)=O)CC1	0	0	0	0	0	0
Cc1cccc(NC(=S)NN(Cc2ccccc2)c2ccccc2)c1C	0	0	0	-4.85	0	0
Clc1ccc(C2=NOC(c3nnc(-c4ccccc4)o3)C2)cc1 (configuration not stated)	-	-	-	0	-	-
O=C(CCn1c(=O)[nH]c2ccsc2c1=O)N1CCN(c2cccc(Cl)c2)CC1	71	0	0	-5.9	0	0
CC(C)CCn1nnnc1C(c1ccc(N(C)C)cc1)N1CCN(C(=O)c2ccco2)CC1 (configuration not stated)	66	90	0	0	0	0
COc1ccc(OC)c(C(c2nnnn2Cc2ccccc2)N2CCN(C3CCCCC3)CC2)c1 (configuration not stated)	0	0	-	0	0	0
CC(C)COC(=O)CNc1n[nH]c(=S)[nH]c1=O	0	0	0	0	0	0
CCOc1ccc(NC(=O)C2CCN(S(=O)(=O)c3c(C)n[nH]c3C)CC2)cc1	0	0	0	-	0	0
COc1ccc(CC(=O)Nc2ccc3c(c2)OCO3)cc1S(=O)(=O)N1CCOCC1	0	0	0	0	0	0
SMILES	CYP2C9 inh	CYP2C19 inhib	HIV Rev-RRE inh	Cav32 inh	CYP2C19 activ	CYP2C9 activ
COc1cccc(CNS(=O)(=O)c2cc(Br)cc3c2N(C(C)=O)C(C)C3)c1 (configuration not stated)	0	74	0	0	0	2.1
CCCCOC(=O)c1ccc(NC(=O)c2cc(Cl)ccc2OC)cc1	0	0	0	0	0	2.5
COc1ccccc1OCCn1cc(C(=O)c2ccco2)c2ccccc21	84.4	0	0	0	0	0
COc1cc(-c2nc3cnccn3c2Nc2ccc3c(c2)OCCO3)ccc1O	0	0	-	0	0	0
Cc1ccc(C)c(N(CC(N)=O)S(C)(=O)=O)c1	0	0	0	0	0	0
Cc1ccc(CNC(=O)C2CCN(S(=O)(=O)c3c(C)noc3/C=C/c3ccco3)CC2)cc1	57	0	0	0	0	0
CCOC(=O)c1c(C)[nH]c(C)c1C(=O)COC(=O)CNC(=O)c1ccc(OCC)cc1	0	53	0	0	0	0
Cc1nn(C)c(C)c1/C=N/NC(=O)c1csc2ccccc12	0	0	0	0	0	0
Cc1ccc(S(=O)(=O)CC(=O)N2CCCC2)cc1	-	-	0	0	-	-
CC(C)Cc1nnc(NC(=O)CSc2nc(=O)cc(N)n2-c2ccccc2)s1	0	0	0	0	0	0
CC(C)(C)N1CC(c2nc3ccccc3n2CCOc2ccccc2)CC1=O (configuration not stated)	83	62	0	-3.9	0	0
COc1cc2c(cc1OC)C(c1cccc([N+](=O)[O-])c1)N(C(=O)c1ccc(F)cc1)CC2 (configuration not stated)	65	81	0	-5.3	0	0
O=C(CSc1nnc(CNC(=O)c2cccs2)o1)Nc1cccc(C(F)(F)F)c1	0	0	0	-5.51	0	0
O=S(=O)(c1ccc(SCCO)nc1)N1CCCC1	0	0	0	0	0	0
CC1(c2ccncc2)Nc2ccccc2-c2nc3ccccc3n21 (configuration not stated)	90.4	96.7	0	0	0	0
CN1CCc2nc(SCC(=O)Nc3ccc(F)cc3)c(C#N)cc2C1	75	90	0	0	0	0
Cc1ccc(-c2csc(NC(=O)CSC3=NCCS3)n2)cc1	-	-	0	0	-	-
COc1ccc(-n2c(NC(=O)c3ccc(Br)o3)c(C#N)c3nc4ccccc4nc32)cc1	78.9	0	0	-	0	0
CCCCN1CCc2c1nc1ccc(Br)cc1c2N	0	0	0	0	0	0
CCC(=O)N[C@@H]1CC(C(C)(C)NC(=O)CC)CC=C1C (some centres not stated)	0	0	0	0	0	0
O=P(Cc1ccccn1)(c1ccccc1)c1ccccc1	0	0	0	0	0	0
CCOC(=O)C(/C=C(\C#N)C(=O)OCC)=C(/N)N1CCN(c2c(C)cccc2C)CC1	0	0	0	0	0	0
CCn1c(CNc2cccc(Cl)c2)nnc1SCC(=O)OC1CCCCC1	74	74	0	-	0	0
CCN1C(=O)C2(C(C#N)=C(N)Oc3n[nH]c(-c4ccccc4)c32)c2ccccc21 (configuration not stated)	0	0	0	0	0	0
O=C(O)CSCC(=O)Nc1ccccc1	-	-	0	0	-	-
Cc1ccccc1N1OC2C(=O)N(c3ccc(F)cc3)C(=O)C2C1c1ccccn1 (configuration not stated)	0	0	0	0	0	0
CC(C)Cn1c(SCC(=O)c2ccc(Cl)s2)nnc1-c1ccco1	72.0	66.8	0	-5.6	0	0
Clc1ccc(-c2nnc3cccc(Cl)n23)c(Cl)c1	0	0	0	-	0	0
COc1ccc(S(=O)(=O)n2nc(OC(=O)c3ccccc3Br)cc2N)cc1	93	0	0	-	0	0
O=C(Oc1ccc(Cl)cc1)c1ccc(COC(=O)c2cnccn2)cc1	0	0	0	0	0	0
